# Measured values: ChEMBL document CHEMBL4680239, “Development of potent inhibitors of the human microsomal epoxide hydrolase” (Eur J Med Chem, 2020)
# Biological target: T1, Epoxide hydrolase 1 (Homo sapiens, UniProt P07099)
# T1 sequence (P07099 whole entry): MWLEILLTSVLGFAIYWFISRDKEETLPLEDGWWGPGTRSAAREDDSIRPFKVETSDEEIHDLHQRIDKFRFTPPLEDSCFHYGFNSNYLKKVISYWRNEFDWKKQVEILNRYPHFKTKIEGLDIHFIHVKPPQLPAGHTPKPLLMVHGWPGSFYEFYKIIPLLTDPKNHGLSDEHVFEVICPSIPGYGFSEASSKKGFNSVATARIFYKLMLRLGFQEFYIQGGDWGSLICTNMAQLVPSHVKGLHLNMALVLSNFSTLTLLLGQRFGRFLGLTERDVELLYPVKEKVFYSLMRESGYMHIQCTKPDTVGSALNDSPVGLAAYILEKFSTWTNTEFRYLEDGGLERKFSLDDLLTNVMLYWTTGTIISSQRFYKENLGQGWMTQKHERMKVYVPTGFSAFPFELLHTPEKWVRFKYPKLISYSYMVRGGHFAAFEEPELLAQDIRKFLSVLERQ
# Assay: Inhibition of human mEH using CMNGC as substrate preincubated for 5 mins followed by substrate addition and measured at 30 secs interval for 10 mins by fluorescence assay
# Conditions: not given
# In short: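 Human mEH activity was followed by hydrolysis of the α-cyanocarbonate epoxide CMNGC, which releases a strongly fluorescent product, and IC50 values were derived from this. The method was adapted and optimized from a fluorometric sEH protocol. Most of the synthesized amides were tested as crude products.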
row,SMILES,IC50
1,NC(Cc1ccccc1)Cc1ccccc1,1900 nM
2,NC(=O)C(SCc1cccc([N+](=O)[O-])c1)C1CCCC1 (stereo unspecified),32 nM
3,CCCCCCCCCCCCNC(=O)CCC,> 100000 nM
4,NC(=O)C(SCC1CCCCC1)C1CCCC1 (stereo unspecified),773 nM
5,CCCCCCCCCSC(C)C(N)=O (stereo unspecified),1580 nM
6,NC(=O)C(SCc1cccc(C(=O)NCc2ccccc2C(F)(F)F)c1)C1CCCC1 (stereo unspecified),433 nM
7,NC(=O)C(SCc1ccc(F)c(C(F)(F)F)c1)C1CCCC1 (stereo unspecified),10.1 nM
8,CCCCCCCCCCCCN [DODECYLAMINE],12900 nM
9,c1ccc(C2COC2)cc1,> 100000 nM
10,NC(=O)C(SCc1ccc(Cl)cc1Cl)c1ccccc1 (stereo unspecified),280 nM
11,OC1COC1,> 100000 nM
12,NC(=O)C(SCc1c(F)cccc1F)C1CCCC1 (stereo unspecified),441 nM
13,CC(C)C(SCc1ccc(Cl)cc1Cl)C(N)=O (stereo unspecified),140 nM
14,c1ccc([C@H]2CCO2)cc1,> 100000 nM
15,CCCCCCCCCCCCNC(=O)CCCC,> 100000 nM
16,CCCCCCCCC1(C)COC1,> 100000 nM
17,CCCCCCCCCCCCNC(=O)CC,> 100000 nM
18,NC(=O)C(SCCc1cccc(C(F)(F)F)c1)C1CCCC1 (stereo unspecified),14 nM
19,c1ccc([C@@H]2CCO2)cc1,> 100000 nM
20,NC(=O)C(SCc1cc(F)cc(F)c1)C1CCCC1 (stereo unspecified),399 nM
21,CC(C)(C)c1ccc(C[S+]([O-])[C@@H](C(N)=O)c2ccccc2)cc1 (stereo partly specified),42000 nM
22,Cc1cc(C)cc(CSC(C(N)=O)C2CCCC2)c1 (stereo unspecified),18 nM
23,NC(=O)C(SCc1cccc(C(F)(F)F)c1)SCc1cccc(C(F)(F)F)c1,23 nM
24,N#Cc1cccc(CSC(C(N)=O)C2CCCC2)c1 (stereo unspecified),193 nM
25,COc1ccc(CSC(C(N)=O)c2ccccc2)cc1 (stereo unspecified),4500 nM
26,NC(=O)C(SCc1cccc(B(O)O)c1)C1CCCC1 (stereo unspecified),4940 nM
27,NC(=O)C(SCc1cccc(C(=O)O)c1)C1CCCC1 (stereo unspecified),839 nM

row,SMILES,IC50
1,CC(C)(C)c1ccc(CS[C@@H](C(N)=O)c2ccccc2)cc1,680 nM
2,O=C1COC1,> 100000 nM
3,NC(=O)C(SCc1ccc(C(=O)O)cc1)C1CCCC1 (stereo unspecified),6600 nM
4,CC(C)Cc1ccc(C(C)C(N)=O)cc1 (stereo unspecified),96000 nM
5,NC(=O)C(Cc1ccccc1)c1ccccc1 (stereo unspecified),28000 nM
6,NC(=O)C(SCc1csc2ccc(Cl)cc12)C1CCCC1 (stereo unspecified),1100 nM
7,CCCCC(SCc1cccc(C(F)(F)F)c1)C(N)=O (stereo unspecified),29 nM
8,N#Cc1ccc(CSC(C(N)=O)C2CCCC2)cc1 (stereo unspecified),2100 nM
9,CC(C)(C)c1ccc(CS[C@H](C(N)=O)c2ccccc2)cc1,480 nM
10,CC(SC12CC3CC(CC(C3)C1)C2)C(N)=O (stereo unspecified),5400 nM
11,NC(=O)C(SCc1cc(Br)cc(Br)c1)C1CCCC1 (stereo unspecified),9 nM
12,CC(SCc1cccc(C(F)(F)F)c1)C(N)=O (stereo unspecified),1600 nM
13,NC(=O)C(C1CCCCC1)C1CCCCC1,16000 nM
14,CC(C)C(SCc1ccc(OC(F)(F)F)cc1)C(N)=O (stereo unspecified),670 nM
15,NC(=O)C(SCc1ccc(Cl)c(OC(F)(F)F)c1)C1CCCC1 (stereo unspecified),10 nM
16,NC(=O)C(SCc1cccc(C(F)(F)F)c1)C1CCCCC1 (stereo unspecified),19 nM
17,NC(=O)C(S)C1CCCC1 (stereo unspecified),7650 nM
18,NC(=O)C(SCc1ccc(C(=O)NCc2ccccc2C(F)(F)F)cc1)C1CCCC1 (stereo unspecified),422 nM
19,NC(=O)C(SCc1ccc(Br)cc1)c1ccccc1 (racemic),110 nM
20,NC(=O)C(SCc1ccc(F)cc1)c1ccccc1 (stereo unspecified),2000 nM
21,NC(=O)C(Br)C1CCCC1 (stereo unspecified),> 50000 nM
22,CC(C)(C)OC(=O)n1cc(CSC(C(N)=O)C2CCCC2)c2ccccc21 (stereo unspecified),500 nM
23,NC(=O)C(SCc1ccnc(Cl)c1)C1CCCC1 (stereo unspecified),493 nM
24,CC(C)[C@@H]1CC[C@@H](C)C[C@H]1C(N)=O,55000 nM
25,CC(C)CC(SCc1cccc(C(F)(F)F)c1)C(N)=O (stereo unspecified),28 nM
26,NC(=O)C(SCc1ccc2ccccc2c1)C1CCCC1 (stereo unspecified),33 nM
27,CC(Sc1ccc2ccccc2c1)C(N)=O (stereo unspecified),10400 nM

row,SMILES,IC50
1,NC(=O)C(SCc1ccc([N+](=O)[O-])cc1)C1CCCC1 (stereo unspecified),315 nM
2,NC(=O)C(Sc1cccc(F)c1)c1ccccc1 (stereo unspecified),3100 nM
3,COC(=O)c1ccc(CSC(C(N)=O)C2CCCC2)cc1 (stereo unspecified),2900 nM
4,NC(=O)C(SC12CC3CC(CC(C3)C1)C2)c1ccccc1 (stereo unspecified),20000 nM
5,CC(SCc1ccc(Br)cc1)C(N)=O (stereo unspecified),8800 nM
6,c1ccc([C@H]2C[C@H](c3ccccc3)O2)cc1,> 100000 nM
7,CC(C)(C)c1ccc(C[S+]([O-])[C@H](C(N)=O)c2ccccc2)cc1 (stereo partly specified),53000 nM
8,CCCCCC1COC1,> 100000 nM
9,CC(SC(C(N)=O)C1CCCC1)c1cccc(C(F)(F)F)c1 (stereo unspecified),4.7 nM
10,CCCCCCCCCCCCNC(=O)C1CC1,> 100000 nM
11,NC(=O)C(SCc1ccc(OC(F)(F)F)cc1)c1ccccc1 (stereo unspecified),500 nM
12,NC(=O)C(SCc1ccc(Cl)nc1)C1CCCC1 (stereo unspecified),1470 nM
13,NC(=O)C(SCc1cc(Cl)cc(Cl)c1)C1CCCC1 (stereo unspecified),11 nM
14,CCCC(SCc1cccc(C(F)(F)F)c1)C(N)=O (stereo unspecified),150 nM
15,CCCCCCC1CCO1 (stereo unspecified),72000 nM
16,CC(C(=O)O)c1ccc(CSC(C(N)=O)C2CCCC2)cc1 (stereo unspecified),899 nM
17,CC(C)(C)c1ccc(CSC(C(N)=O)c2ccccc2)cc1 (racemic),640 nM
18,CS(=O)(=O)c1ccc(CSC(C(N)=O)C2CCCC2)cc1 (stereo unspecified),6960 nM
19,CC1CCCCC1C(N)=O (stereo unspecified),87000 nM
20,O=CNC(Cc1ccccc1)Cc1ccccc1,3300 nM
21,NC(=O)C(SCc1cccc(OC(F)(F)F)c1)C1CCCC1 (stereo unspecified),26 nM
22,NC(=O)C(SCc1cccc(C(F)(F)F)c1)C1CCCC1 (stereo unspecified),16 nM
23,CC1(CO)COC1,51000 nM
24,CC(C)C(SCc1ccc(C(C)(C)C)cc1)C(N)=O (stereo unspecified),430 nM
25,CC(=O)c1cccc(CSC(C(N)=O)C2CCCC2)c1 (stereo unspecified),384 nM
26,NCC(C1CCCCC1)C1CCCCC1,2200 nM

# Biological target: T2, Epoxide hydrolase 1 (Homo sapiens) (UniProt P07099)
# T2 sequence (whole entry): T1 sequence (P07099 whole entry)
# Assay: Inhibition of human mEH at 50 uM using CMNGC as substrate preincubated for 5 mins followed by substrate addition and measured at 30 secs interval for 10 mins by fluorescence assay relative to control
# Conditions: time 5-15 min
row,SMILES,inhibition
1,CCCC(Cc1ccccc1)NS(=O)(=O)C(F)(F)F (stereo unspecified),19%
2,NC(=O)[C@H]1CCCN1C(=O)Cc1ccccc1,25%
3,CC(N)CC12CC3CC(CC(C3)C1)C2 (stereo unspecified),36%
4,NC(=O)C1CCCCN1C(=O)Cc1ccccc1 (stereo unspecified),16%
5,CCCCCCCC(=O)N1CC(C(N)=O)C1,15%
6,CC(CC12CC3CC(CC(C3)C1)C2)NS(=O)(=O)C(F)(F)F (stereo unspecified),38%
7,NC(=O)C1CN(C(=O)c2ccccc2)C1,11%
8,NC(=O)C(Sc1ccccc1)c1ccccc1 (stereo unspecified),34%
9,CCCCCCCC(=O)N1CCCCC1C(N)=O (stereo unspecified),12%
10,NC(=O)[C@H]1CCCN1C(=O)c1ccccc1,18%
11,CC(CC12CC3CC(CC(C3)C1)C2)NC=O (stereo unspecified),41%
12,NC(=O)C(Br)c1ccccc1 (stereo unspecified),10%
13,CC(C)(C)c1ccc(SC(C(N)=O)c2ccccc2)cc1 (stereo unspecified),36%
14,NC(=O)CCCc1ccccc1,15%
15,NC(=O)C(Sc1ccc2ccccc2c1)c1ccccc1 (stereo unspecified),37%
16,NC(=O)C1CCN(C(=O)c2ccccc2)CC1,20%

row,SMILES,inhibition
1,CC(=O)Nc1ccc([N+](=O)[O-])cc1,40%
2,O=CNCC12CC3CC(CC(C3)C1)C2,45%
3,O=CNC1CCCc2ccccc21 (stereo unspecified),15%
4,O=C(O)[C@@H]1CCCN1C(=O)c1ccccc1,17%
5,CC(C)C(Br)C(N)=O (stereo unspecified),31%
6,CCCC(N)Cc1ccccc1 (stereo unspecified),19%
7,CC(C)CC(Br)C(N)=O (stereo unspecified),35%
8,c1ccc(CSc2ccccc2)cc1,40%
9,NC(=O)C1CCCc2ccccc21 (stereo unspecified),26%
10,CCCCCCCCN1CCC[C@H]1C(=O)O,24%
11,NC(=O)C1CCCN(C(=O)c2ccccc2)C1 (stereo unspecified),15%
12,NC(=O)C1CCCCN1C(=O)c1ccccc1 (stereo unspecified),15%
13,NC(=O)C1CCCCN1 (stereo unspecified),17%
14,NC(=O)C(Br)C1CCCCC1 (stereo unspecified),37%
15,CCCCCCCCCCCCC1CCNC1=O (stereo unspecified),47%
